Source: ChEMBL document CHEMBL5712906, “Discovery of a novel long noncoding RNA overlapping the LCK gene that regulates prostate cancer cell growth” (2019)
The source made the active and inactive calls. The calls are words filed in the database; no cut-off is given here.

How the values were obtained:
[1] = biological target: Histone acetyltransferase p300 (Homo sapiens) (UniProt Q09472); test: Inhibition of p300 in human LNCaP cells assessed as effect on HULLK expression at 0.3 uM measured after 24 hrs by qpCR analysis; assay type: cell-based
Summary of the method: (§1)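 Cells seeded 48 h in their usual growth medium, then given 1 nM R1881 with or without 0.3 μM inhibitor. RNA harvested 24 h after treatment; transcripts quantified by qPCR. HULLK measured with two independent LCK primer pairs (exon 13 or 3′UTR). PSA and TMPRSS2 transcripts serve as checks that p300 inhibition worked. n = 3.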

[2] = biological target: Histone acetyltransferase p300 (Homo sapiens) (UniProt Q09472); test: Inhibition of p300 in human LNCaP C4-2 cells assessed as effect on HULLK expression at 0.3 uM measured after 24 hrs by qpCR analysis; assay type: cell-based; summary of the method: as §1
[3] = biological target: Histone acetyltransferase p300 (Homo sapiens) (UniProt Q09472); test: Inhibition of p300 in human LNCaP cells assessed as reduction in R1881-induced increase in HULLK expression at 0.3 uM measured after 24 hrs by qPCR analysis; assay type: cell-based; summary of the method: as §1
[4] = biological target: Histone acetyltransferase p300 (Homo sapiens) (UniProt Q09472); test: Inhibition of p300 in human LNCaP C4-2 cells assessed as reduction in R1881-induced increase in HULLK expression at 0.3 uM measured after 24 hrs by qPCR analysis; assay type: cell-based; summary of the method: as §1
[5] = biological target: Histone acetyltransferase p300 (Homo sapiens) (UniProt Q09472); test: Inhibition of p300 in human LNCaP cells assessed as reduction in R1881-induced increase in PSA expression at 0.3 uM measured after 24 hrs by qPCR analysis; assay type: cell-based; summary of the method: as §1
[6] = biological target: Histone acetyltransferase p300 (Homo sapiens) (UniProt Q09472); test: Inhibition of p300 in human LNCaP C4-2 cells assessed as reduction in R1881-induced increase in PSA expression at 0.3 uM measured after 24 hrs by qPCR analysis; assay type: cell-based; summary of the method: as §1
[7] = biological target: Histone acetyltransferase p300 (Homo sapiens) (UniProt Q09472); test: Inhibition of p300 in human LNCaP cells assessed as reduction in R1881-induced increase in TMPRSS2 expression at 0.3 uM measured after 24 hrs by qPCR analysis; assay type: cell-based; summary of the method: as §1
[8] = biological target: Histone acetyltransferase p300 (Homo sapiens) (UniProt Q09472); test: Inhibition of p300 in human LNCaP C4-2 cells assessed as reduction in R1881-induced increase in TMPRSS2 expression at 0.3 uM measured after 24 hrs by qPCR analysis; assay type: cell-based; summary of the method: as §1
LNCaP = test: Reduction in R1881-induced increase in LCK 3'-UTR expression in human LNCaP cells at 10 uM measured after 24 hrs by qPCR analysis; assay type: functional, cell-based
Summary of the method: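 Cells seeded for 48 h, then exposed to 1 nM R1881 with or without 10 μM enzalutamide. RNA harvested 24 h after treatment. LCK transcript measured by qPCR with primers in the 3′UTR. n = 3.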

Sequence of Histone acetyltransferase p300 (Homo sapiens) (Q09472 whole entry): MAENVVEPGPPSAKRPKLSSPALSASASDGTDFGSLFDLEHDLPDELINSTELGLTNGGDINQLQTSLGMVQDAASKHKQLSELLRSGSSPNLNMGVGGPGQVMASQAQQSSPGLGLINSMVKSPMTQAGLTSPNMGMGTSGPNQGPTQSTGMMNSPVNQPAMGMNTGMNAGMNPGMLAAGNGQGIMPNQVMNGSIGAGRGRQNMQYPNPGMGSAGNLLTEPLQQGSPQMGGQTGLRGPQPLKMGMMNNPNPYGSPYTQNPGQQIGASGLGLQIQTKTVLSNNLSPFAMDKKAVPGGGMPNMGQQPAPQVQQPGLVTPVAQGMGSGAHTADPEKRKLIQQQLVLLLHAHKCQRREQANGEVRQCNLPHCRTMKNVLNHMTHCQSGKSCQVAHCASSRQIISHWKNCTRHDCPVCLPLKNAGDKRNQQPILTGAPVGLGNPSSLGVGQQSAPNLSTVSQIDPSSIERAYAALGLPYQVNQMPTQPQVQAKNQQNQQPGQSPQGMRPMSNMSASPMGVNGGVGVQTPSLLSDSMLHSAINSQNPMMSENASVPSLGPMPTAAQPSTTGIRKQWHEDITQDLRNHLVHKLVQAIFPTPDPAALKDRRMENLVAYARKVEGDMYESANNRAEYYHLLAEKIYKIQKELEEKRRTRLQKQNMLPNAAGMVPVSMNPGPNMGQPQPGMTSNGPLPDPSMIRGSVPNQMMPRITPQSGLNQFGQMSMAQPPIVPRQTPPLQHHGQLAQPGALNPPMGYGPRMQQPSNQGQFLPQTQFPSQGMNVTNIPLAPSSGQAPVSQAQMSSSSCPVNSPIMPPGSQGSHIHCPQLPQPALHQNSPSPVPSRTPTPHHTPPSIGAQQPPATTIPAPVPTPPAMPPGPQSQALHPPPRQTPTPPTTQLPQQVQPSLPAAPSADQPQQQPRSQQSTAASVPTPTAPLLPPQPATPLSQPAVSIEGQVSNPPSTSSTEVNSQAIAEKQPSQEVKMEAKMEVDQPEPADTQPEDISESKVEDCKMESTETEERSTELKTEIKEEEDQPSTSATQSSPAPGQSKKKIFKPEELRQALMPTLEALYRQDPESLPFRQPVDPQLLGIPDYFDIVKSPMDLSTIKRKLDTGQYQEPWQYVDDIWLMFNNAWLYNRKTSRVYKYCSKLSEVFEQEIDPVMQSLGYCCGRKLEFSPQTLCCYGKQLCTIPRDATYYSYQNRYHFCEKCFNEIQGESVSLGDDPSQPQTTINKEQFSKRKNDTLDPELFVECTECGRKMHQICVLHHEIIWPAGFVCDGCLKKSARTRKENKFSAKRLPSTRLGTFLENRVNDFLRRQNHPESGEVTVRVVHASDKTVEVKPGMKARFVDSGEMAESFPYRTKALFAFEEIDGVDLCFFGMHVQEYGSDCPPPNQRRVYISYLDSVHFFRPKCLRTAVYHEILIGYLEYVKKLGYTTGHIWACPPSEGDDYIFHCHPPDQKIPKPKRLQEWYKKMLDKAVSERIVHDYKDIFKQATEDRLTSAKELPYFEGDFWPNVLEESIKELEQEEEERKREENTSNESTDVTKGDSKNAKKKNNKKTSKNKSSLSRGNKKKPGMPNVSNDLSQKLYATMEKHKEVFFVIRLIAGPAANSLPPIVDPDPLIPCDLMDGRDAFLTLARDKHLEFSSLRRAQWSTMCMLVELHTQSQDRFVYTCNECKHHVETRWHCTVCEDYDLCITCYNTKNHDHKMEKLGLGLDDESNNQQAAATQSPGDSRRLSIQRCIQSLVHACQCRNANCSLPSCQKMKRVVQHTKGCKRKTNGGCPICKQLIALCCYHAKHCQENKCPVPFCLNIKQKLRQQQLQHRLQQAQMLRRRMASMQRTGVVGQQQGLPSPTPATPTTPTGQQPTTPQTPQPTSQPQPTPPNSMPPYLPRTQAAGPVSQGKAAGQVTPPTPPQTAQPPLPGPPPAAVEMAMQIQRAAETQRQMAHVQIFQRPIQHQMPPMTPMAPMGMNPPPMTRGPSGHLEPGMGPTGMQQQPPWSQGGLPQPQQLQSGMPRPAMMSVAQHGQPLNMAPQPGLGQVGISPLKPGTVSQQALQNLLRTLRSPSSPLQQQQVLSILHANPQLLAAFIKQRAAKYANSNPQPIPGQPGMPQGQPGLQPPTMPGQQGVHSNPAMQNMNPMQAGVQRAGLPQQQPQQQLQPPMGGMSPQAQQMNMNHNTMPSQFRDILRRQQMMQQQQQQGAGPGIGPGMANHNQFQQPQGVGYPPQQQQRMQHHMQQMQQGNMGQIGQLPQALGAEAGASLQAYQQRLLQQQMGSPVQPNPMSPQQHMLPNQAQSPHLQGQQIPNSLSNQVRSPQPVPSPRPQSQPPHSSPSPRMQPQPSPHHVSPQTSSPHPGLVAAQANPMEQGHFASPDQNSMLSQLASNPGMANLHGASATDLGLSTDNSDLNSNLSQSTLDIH

CNC(=O)Nc1ccc2c(c1)CC[C@@]21OC(=O)N(CC(=O)N(Cc2ccc(F)cc2)[C@@H](C)C(F)(F)F)C1=O
inhibition [1]: inactive | inhibition [2]: inactive | inhibition [3]: Active | inhibition [4]: Active | inhibition [5]: Active | inhibition [6]: Active | inhibition [7]: Active | inhibition [8]: Active

CNC(=O)c1ccc(N2C(=S)N(c3ccc(C#N)c(C(F)(F)F)c3)C(=O)C2(C)C)cc1F
Activity (LNCaP): Active
